What was measured:
[1] = substrate: CCCCCCCCCCCCCCCC(=O)N[C@@H](CO)[C@H](O)/C=C/CCCCCCCCCOc1ccc2c(=O)cc3oc4cc(N(CC)CC)ccc4nc-3c2c1; experiment: (§1) Activity of human recombinant acid ceramidase expressed in baculovirus infected Sf9 cells assessed per ug of protein after 150 mins by Lineweaver-Burk plot analysis
Summary of the method: (§2)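 Recombinant human aCDase expressed in insect cells, at a fixed enzyme level, in 200 mM sodium acetate pH 4.5 with 200 mM NaCl and 0.1% Triton X-100. Substrate varied from 5 to 150 µM or 5 to 180 µM, added from DMSO stocks (DMSO <5% v/v), 37 °C for 150 min. Chloroform/methanol extraction, TLC, fluorescence imaging of cleaved and uncleaved spots. KM, Vmax and kcat taken from Lineweaver-Burk plots, mean ± SD of three independent experiments.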

[2] = substrate: CCCCCCCCCCCCC/C=C/[C@@H](O)[C@H](CO)NC(=O)CCCCCCCCCCCNc1ccc([N+](=O)[O-])c2nonc12; experiment: as §1; summary of the method: as §2
[3] = substrate: CCCCCCCCCCCCC/C=C/[C@@H](O)[C@H](CO)NC(=O)CCCCCCCCCCCOc1ccc2c(=O)cc3oc4cc(N(CC)CC)ccc4nc-3c2c1; experiment: as §1; summary of the method: as §2
[4] = substrate: CCCCCCCCCCCCCCCC(=O)N[C@@H](CO)[C@H](O)/C=C/CCCCCCCCCNc1ccc([N+](=O)[O-])c2nonc12; experiment: as §1; summary of the method: as §2
[5] = substrate: CCCCCCCCCCCCCCCC(=O)N[C@@H](CO)[C@H](O)/C=C/CCCCCCCCCOc1ccc2c(=O)cc3oc4cc(N(CC)CC)ccc4nc-3c2c1; experiment: (§3) Activity of human recombinant acid ceramidase expressed in baculovirus infected Sf9 cells after 150 mins by Lineweaver-Burk plot analysis; summary of the method: as §2
[6] = substrate: CCCCCCCCCCCCC/C=C/[C@@H](O)[C@H](CO)NC(=O)CCCCCCCCCCCNc1ccc([N+](=O)[O-])c2nonc12; experiment: as §3; summary of the method: as §2
[7] = substrate: CCCCCCCCCCCCC/C=C/[C@@H](O)[C@H](CO)NC(=O)CCCCCCCCCCCOc1ccc2c(=O)cc3oc4cc(N(CC)CC)ccc4nc-3c2c1; experiment: as §3; summary of the method: as §2
[8] = substrate: CCCCCCCCCCCCCCCC(=O)N[C@@H](CO)[C@H](O)/C=C/CCCCCCCCCNc1ccc([N+](=O)[O-])c2nonc12; experiment: as §3; summary of the method: as §2
[9] = substrate: CCCCCCCCCCCCCCCC(=O)N[C@@H](CO)[C@H](O)/C=C/CCCCCCCCCOc1ccc2c(=O)cc3oc4cc(N(CC)CC)ccc4nc-3c2c1; experiment: (§4) Activity of human recombinant neutral ceramidase assessed per ng of protein after 60 mins by Lineweaver-Burk plot analysis
Summary of the method: (§5)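 Human recombinant nCDase held at 20 ng/mL in 200 mM sodium acetate pH 7.0 with 200 mM NaCl and 0.1% Triton X-100. Substrate varied from 5 to 150 or 5 to 180 µM, DMSO <5%. Incubated 60 min at 37 °C, chloroform/methanol quench, TLC with fluorescence imaging. Kinetic constants from Lineweaver-Burk plots, mean ± SD of triplicate experiments.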

[10] = substrate: CCCCCCCCCCCCC/C=C/[C@@H](O)[C@H](CO)NC(=O)CCCCCCCCCCCNc1ccc([N+](=O)[O-])c2nonc12; experiment: as §4; summary of the method: as §5
[11] = substrate: CCCCCCCCCCCCC/C=C/[C@@H](O)[C@H](CO)NC(=O)CCCCCCCCCCCOc1ccc2c(=O)cc3oc4cc(N(CC)CC)ccc4nc-3c2c1; experiment: as §4; summary of the method: as §5
[12] = substrate: CCCCCCCCCCCCCCCC(=O)N[C@@H](CO)[C@H](O)/C=C/CCCCCCCCCNc1ccc([N+](=O)[O-])c2nonc12; experiment: as §4; summary of the method: as §5
[13] = substrate: CCCCCCCCCCCCCCCC(=O)N[C@@H](CO)[C@H](O)/C=C/CCCCCCCCCOc1ccc2c(=O)cc3oc4cc(N(CC)CC)ccc4nc-3c2c1; experiment: (§6) Activity of human recombinant neutral ceramidase after 60 mins by Lineweaver-Burk plot analysis; summary of the method: as §5
[14] = substrate: CCCCCCCCCCCCC/C=C/[C@@H](O)[C@H](CO)NC(=O)CCCCCCCCCCCNc1ccc([N+](=O)[O-])c2nonc12; experiment: as §6; summary of the method: as §5
[15] = substrate: CCCCCCCCCCCCC/C=C/[C@@H](O)[C@H](CO)NC(=O)CCCCCCCCCCCOc1ccc2c(=O)cc3oc4cc(N(CC)CC)ccc4nc-3c2c1; experiment: as §6; summary of the method: as §5
[16] = substrate: CCCCCCCCCCCCCCCC(=O)N[C@@H](CO)[C@H](O)/C=C/CCCCCCCCCNc1ccc([N+](=O)[O-])c2nonc12; experiment: as §6; summary of the method: as §5
[17] = substrate: CCCCCCCCCCCCC/C=C/[C@@H](O)[C@H](CO)NC(=O)CCCCCCCCCCCNc1ccc([N+](=O)[O-])c2nonc12; experiment: Activity of mouse neutral ceramidase after 30 mins by TLC-based fluorescence imaging

B1: Acid ceramidase (Homo sapiens), Q13510 (protein)
chain: MPGRSCVALVLLAAAVSCAVAQHAPPWTEDCRKSTYPPSGPTYRGAVPWYTINLDLPPYKRWHELMLDKAPVLKVIVNSLKNMINTFVPSGKIMQVVDEKLPGLLGNFPGPFEEEMKGIAAVTDIPLGEIISFNIFYELFTICTSIVAEDKKGHLIHGRNMDFGVFLGWNINNDTWVITEQLKPLTVNLDFQRNNKTVFKASSFAGYVGMLTGFKPGLFSLTLNERFSINGGYLGILEWILGKKDVMWIGFLTRTVLENSTSYEEAKNLLTKTKILAPAYFILGGNQSGEGCVITRDRKESLDVYELDAKQGRWYVVQTNYDRWKHPFFLDDRRTPAKMCLNRTSQENISFETMYDVLSTKPVLNKLTVYTTLIDVTKGQFETYLRDCPDPCIGW
[1]
  specific activity: 0.078 pmol/min/µg
[2]
  specific activity: 0.0882 pmol/min/µg
[3]
  specific activity: 0.143 pmol/min/µg
[4]
  specific activity: 0.244 pmol/min/µg
[5]
  Km: 81.8 µM
  Vmax: 3.9 pmol/min
[6]
  Km: 86.9 µM
  Vmax: 4.4 pmol/min
[7]
  Km: 110 µM
  Vmax: 7.2 pmol/min
[8]
  Km: 204 µM
  Vmax: 12.2 pmol/min

B2: Neutral ceramidase (Homo sapiens), Q9NR71 (protein)
chain: MAKRTFSNLETFLIFLLVMMSAITVALLSLLFITSGTIENHKDLGGHFFSTTQSPPATQGSTAAQRSTATQHSTATQSSTATQTSPVPLTPESPLFQNFSGYHIGVGRADCTGQVADINLMGYGKSGQNAQGILTRLYSRAFIMAEPDGSNRTVFVSIDIGMVSQRLRLEVLNRLQSKYGSLYRRDNVILSGTHTHSGPAGYFQYTVFVIASEGFSNQTFQHMVTGILKSIDIAHTNMKPGKIFINKGNVDGVQINRSPYSYLQNPQSERARYSSNTDKEMIVLKMVDLNGDDLGLISWFAIHPVSMNNSNHLVNSDNVGYASYLLEQEKNKGYLPGQGPFVAAFASSNLGDVSPNILGPRCINTGESCDNANSTCPIGGPSMCIAKGPGQDMFDSTQIIGRAMYQRAKELYASASQEVTGPLASAHQWVDMTDVTVWLNSTHASKTCKPALGYSFAAGTIDGVGGLNFTQGKTEGDPFWDTIRDQILGKPSEEIKECHKPKPILLHTGELSKPHPWHPDIVDVQIITLGSLAITAIPGEFTTMSGRRLREAVQAEFASHGMQNMTVVISGLCNVYTHYITTYEEYQAQRYEAASTIYGPHTLSAYIQLFRNLAKAIATDTVANLSRGPEPPFFKQLIVPLIPSIVDRAPKGRTFGDVLQPAKPEYRVGEVAEVIFVGANPKNSVQNQTHQTFLTVEKYEATSTSWQIVCNDASWETRFYWHKGLLGLSNATVEWHIPDTAQPGIYRIRYFGHNRKQDILKPAVILSFEGTSPAFEVVTI
[9]
  specific activity: 0.26 pmol/min/ng
[10]
  specific activity: 3.1 pmol/min/ng
[11]
  specific activity: 0.5 pmol/min/ng
[12]
  specific activity: 1.6 pmol/min/ng
[13]
  Km: 36.4 µM
  Vmax: 5.3 pmol/min
[14]
  Km: 190 µM
  Vmax: 62.4 pmol/min
[15]
  Km: 85.3 µM
  Vmax: 10 pmol/min
[16]
  Km: 193 µM
  Vmax: 31.8 pmol/min

B3: Neutral ceramidase (Mus musculus), Q9JHE3 (protein)
chain: MAKRTFSTLEAFLIFLLVIMTVITVALLTLLFVTSGTIENHKDSGNHWFSTTLGSTTTQPPPITQTPNFPSFRNFSGYYIGVGRADCTGQVSDINLMGYGKNGQNARGLLTRLFSRAFILADPDGSNRMAFVSVELCMISQRLRLEVLKRLESKYGSLYRRDNVILSAIHTHSGPAGFFQYTLYILASEGFSNRTFQYIVSGIMKSIDIAHTNLKPGKIFINKGNVANVQINRSPSSYLLNPQSERARYSSNTDKEMLVLKLVDLNGEDLGLISWFAIHPVSMNNSNHFVNSDNMGYAAYLFEQEKNKGYLPGQGPFVAGFASSNLGDVSPNILGPHCVNTGESCDNDKSTCPNGGPSMCMASGPGQDMFESTHIIGRIIYQKAKELYASASQEVTGPVLAAHQWVNMTDVSVQLNATHTVKTCKPALGYSFAAGTIDGVSGLNITQGTTEGDPFWDTLRDQLLGKPSEEIVECQKPKPILLHSGELTIPHPWQPDIVDVQIVTVGSLAIAAIPGELTTMSGRRFREAIKKEFALYGMKDMTVVIAGLSNVYTHYITTYEEYQAQRYEAASTIYGPHTLSAYIQLFRDLAKAIATDTVANMSSGPEPPFFKNLIASLIPNIADRAPIGKHFGDVLQPAKPEYRVGEVVEVIFVGANPKNSAENQTHQTFLTVEKYEDSVADWQIMYNDASWETRFYWHKGILGLSNATIYWHIPDTAYPGIYRIRYFGHNRKQELLKPAVILAFEGISSPFEVVTT
[17]
  Km: 22.3 µM
  Vmax: 4.7 pmol/min
